Experimental data as given in PubChem BioAssay AID588621 (Sanford-Burnham Center for Chemical Genomics, 2011).
Out of some 360,000 compounds screened, about 890 (0.25%) were called active.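 The calls were made as follows: active = inhibition at 20 µM, scaled per plate between control wells, above about 37% (limit read from the data); inactive = the rest.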 The entries come from a sample that favours actives as a whole.

The compounds below were run against Tyrosine-protein phosphatase non-receptor type 5 (Homo sapiens) (UniProt P54829) (assay: STEP phosphatase inhibitors, primary screen, biochemical, fluorescence intensity, uHTS (AID 588621;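 also: 0% = DMSO with enzyme and substrate and 100% = substrate only without enzyme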)). Conditions: recombinant STEP, OMFP fluorogenic substrate, at 20 µM, hits give high values.
Sequence of Tyrosine-protein phosphatase non-receptor type 5 (Homo sapiens) (P54829 whole entry, looked up): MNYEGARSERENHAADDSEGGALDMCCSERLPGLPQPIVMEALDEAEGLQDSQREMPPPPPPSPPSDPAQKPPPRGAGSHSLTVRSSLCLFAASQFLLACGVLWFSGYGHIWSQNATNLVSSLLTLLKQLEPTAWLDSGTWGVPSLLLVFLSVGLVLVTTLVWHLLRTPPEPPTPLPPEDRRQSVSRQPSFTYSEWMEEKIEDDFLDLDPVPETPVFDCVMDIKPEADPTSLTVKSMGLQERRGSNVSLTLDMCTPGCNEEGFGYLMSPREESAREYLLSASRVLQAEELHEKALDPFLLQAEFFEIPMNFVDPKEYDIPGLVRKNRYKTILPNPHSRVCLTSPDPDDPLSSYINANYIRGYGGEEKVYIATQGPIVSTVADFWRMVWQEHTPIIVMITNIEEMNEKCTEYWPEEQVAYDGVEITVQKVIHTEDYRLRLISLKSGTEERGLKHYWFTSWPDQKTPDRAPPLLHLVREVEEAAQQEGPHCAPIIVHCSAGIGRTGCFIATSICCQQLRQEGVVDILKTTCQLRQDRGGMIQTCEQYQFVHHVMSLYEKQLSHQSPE
Outline: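 Assay system: isolated STEP enzyme / Timing: 20 min at room temperature, dark / Doses: 20 µM, 1% DMSO / Technique: fluorescence intensity, excitation 480 nm, emission 540 nm / Reagent: fluorogenic phosphatase substrate OMFP at 25 µM final / Measure: percent inhibition scaled to no-enzyme and uninhibited-enzyme controls, plate-pattern corrected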

| Structure (SMILES) | inhibition |
| --- | --- |
| CC(C)(C)OC(=O)NCCCCCC(=O)N/N=C/c1coc2ccccc2c1=O | -1.9% (inactive) |
| CCCCNC1(C#N)CCN(Cc2ccccc2)CC1 | -2.5% (inactive) |
| O=C(CCS(=O)(=O)c1ccc2c(c1)NC(=O)CS2)NCc1ccccc1Cl | 1.6% (inactive) |
| CCOC(=O)C/C(C)=N\Nc1ccc([N+](=O)[O-])cc1[N+](=O)[O-] | 2.8% (inactive) |
| COCCNC(=O)Nc1ccc2nc(-c3ccco3)c(-c3ccco3)nc2c1 | 60.1% (active) |
| Cc1nc2ccc(NC(=S)N3CCC(C)CC3)cc2nc1C | 2.1% (inactive) |
| O=C(Nc1cccnc1)c1ccc(Cl)cc1[N+](=O)[O-] | 0.9% (inactive) |
| Cc1cc(F)ccc1S(=O)(=O)Nc1ccc(C(=O)N(C)Cc2ccco2)cc1 | 2.5% (inactive) |
| COC(=O)C1=C(C)NC(=S)NC1c1ccc(OCC(=O)N2CC(C)OC(C)C2)c(OC)c1 (stereo not drawn) | -3.9% (inactive) |
| COc1ccc(-c2cc(C(F)(F)F)nc(S(C)(=O)=O)n2)cc1OC | 0.2% (inactive) |
| Cc1nnsc1C(=O)NCc1c(F)cccc1Cl | -0.5% (inactive) |
| O=C(N/N=C/c1coc2ccccc2c1=O)c1cc2ccccc2o1 | 43.4% (active) |
| COc1ccc(NC(=O)c2ccco2)cc1NC(=O)c1ccc(C#N)cc1F | -1.6% (inactive) |
| Cc1cc(-c2nnc(SCC(=O)Nc3ccc(F)cc3)n2N)n[nH]1 | -1.1% (inactive) |
| C[C@H]1CN([C@@H](C)CO)C(=O)Cc2cc(NS(C)(=O)=O)ccc2O[C@@H]1CN(C)CC1CC1 | 1.2% (inactive) |
| COc1ccc2[nH]c3nc(SCC(=O)NC4CC4)nnc3c2c1 | -4.6% (inactive) |
| Cc1ccc(S(=O)(=O)N2CCN(C(=O)CCC(=O)NC3CCCc4ccccc43)CC2)cc1 (stereo not drawn) | -4.5% (inactive) |
| Cc1cccc(OCC(=O)NCCNC(=O)c2cccnc2)c1 | 0.6% (inactive) |
| CCCC(=O)N1CCC1(C)C(=O)NCc1ccc(C(C)C)cc1 (stereo not drawn) | 1.5% (inactive) |
| COc1ccc2c(c1)CCc1c(C(=O)N3CCc4ccccc4C3)noc1-2 | -1% (inactive) |
| O=C(OCC(=O)N1CCN(C(=O)c2ccco2)CC1)c1ccccc1Cc1ccccc1 | -3.5% (inactive) |
| O=S(=O)(NCC1CN(S(=O)(=O)c2ccc3c(c2)OCCO3)C1)c1c(F)cccc1F | -0.5% (inactive) |
| CNC(=O)NC(=O)C(OC(=O)c1cccc(S(=O)(=O)N2CCCCC2)c1)c1ccccc1 (stereo not drawn) | -0.2% (inactive) |
| Cc1c(CCC(=O)O)c(=O)oc2cc(OCc3ccc(Br)cc3)ccc12 | 5.4% (inactive) |
| CC(Oc1ccc(Cl)cc1)c1ccnn1S(C)(=O)=O (stereo not drawn) | -1.9% (inactive) |
| CN(C)c1ccc(CNC23CN4CN(CN(C4)C2)C3)cc1 | -4.8% (inactive) |

| Structure (SMILES) | inhibition |
| --- | --- |
| Cc1ccc(-n2c(SCC(=O)NCc3ccc4c(c3)OCO4)nnc2-c2cccnc2)c(C)c1 | -2.7% (inactive) |
| O=C(Nc1ccc(N2CCN(C(=O)C3CC3)CC2)cc1)c1cccs1 | -1.5% (inactive) |
| N#Cc1c(-c2cccs2)nc(SCC(=O)c2ccc(Br)cc2)[nH]c1=O | 78.8% (active) |
| O=S1(=O)CSCS(=O)(=O)C1 | 2.4% (inactive) |
| Cc1ccc(-n2c(C)cc(/C=C(\C#N)C(=O)NCC3CCCO3)c2C)cc1 (stereo not drawn) | 0.4% (inactive) |
| COc1ccc(NC(=O)COc2ccc(C(=O)OCC(=O)N(C)C3CCS(=O)(=O)C3)cc2OC)cc1 (stereo not drawn) | -4.8% (inactive) |
| O=C(CCN1C(=O)c2ccncc2C1=O)Nc1cc(F)ccc1F | -2.7% (inactive) |
| CCCCOc1ccc(NC(=O)[C@@H]2CCCN2C(=O)C2CCN(S(=O)(=O)c3ccc(C)cc3)CC2)cc1 | -0.4% (inactive) |
| CSCCC(NC(=O)COc1ccccc1)C(=O)N(C)CC(=O)Nc1ccc(C)cc1 (stereo not drawn) | -3.9% (inactive) |
| COc1ccc2oc(=N)c(C(=O)Nc3ccc(Br)cc3)cc2c1 | -1.8% (inactive) |
| CCOc1nnc(C)c2c(C)n(-c3cccc(Cl)c3)nc12 | -2.6% (inactive) |
| COc1cccc(COC(=O)C2CCN(S(=O)(=O)c3cccs3)CC2)c1OC | 1.4% (inactive) |
| Cc1cc2nc(C)n(CCCNC(=O)Nc3ccccc3)c2cc1C | -3.8% (inactive) |
| O=C1c2ccccc2C(=O)N1CCC(O)C[N+](=O)[O-] (stereo not drawn) | 3.3% (inactive) |
| COc1ccc(/C=N/Nc2ccccc2C(=O)O)cc1 | 42.5% (active) |
| CCN1CCc2nc(NC(=O)c3cc(F)c(F)cc3Cl)sc2C1 | -1.5% (inactive) |
| CN(C)Cc1c(O)ccc2c(=O)c(-c3ccccc3Cl)coc12 | 0.4% (inactive) |
| Cc1ccccc1CC1(CO)CCCN(C(=O)c2cc(-c3ccccc3)no2)C1 (stereo not drawn) | 120% (active) |
| O=C(N/N=C/c1ccccc1O)/C(=C/c1ccccc1)CCO | 0.4% (inactive) |
| CCN(CC)CCn1cnc2c1c(=O)n(CCOC(=O)c1cc(OC)c(OC)c(OC)c1)c(=O)n2C | -2.8% (inactive) |
| Cc1ccccc1CC1(CO)CCCN(Cc2ccc3c(c2)OCCO3)C1 (stereo not drawn) | -4% (inactive) |
| Cc1c(CCC(=O)O)c(=O)oc2c(C)c(OCc3ccccc3Cl)ccc12 | 98.9% (active) |
| CCc1ccccc1NC(=O)CN1CCN(C(=O)c2cc(C3CC3)nn2-c2ccccc2)CC1 | -3.2% (inactive) |
| CCCS(=O)(=O)N1CCCC(C(=O)NCc2ccco2)C1 (stereo not drawn) | 53.8% (active) |
| C=CCc1ccccc1OCC(O)CN1CCN(CCO)CC1 (stereo not drawn) | -0.9% (inactive) |
| O=C1C(=O)N(CCN2CCOCC2)C(c2ccccn2)/C1=C(/O)c1ccc(Cl)cc1 (stereo not drawn) | -3.3% (inactive) |

| Structure (SMILES) | inhibition |
| --- | --- |
| Cc1c(/C=N\NC(=O)c2cc3ccccc3o2)c2ccccc2n1C | -0.5% (inactive) |
| CCCCSCCCNC(=O)C1CCC(CNS(=O)(=O)c2ccc(NC(C)=O)cc2)CC1 (stereo not drawn) | 1% (inactive) |
| CCc1nc2oc3ccccc3c(=O)c2c(=O)n1Cc1ccc(OC)cc1 | 0.4% (inactive) |
| CCOC(=O)CCc1c(C)c2ccc(OCc3nn[nH]n3)c(C)c2oc1=O | 2.9% (inactive) |
| CCCCC[C@@H]1C=C(C(=O)O)[C@H](c2ccc(C#N)cc2)N1S(=O)(=O)c1ccc(C)cc1 | -1.7% (inactive) |
| CCc1nc2c(OCCC3CCCCC3)cccn2c1N(C)C(=O)c1ccco1 | 4.5% (inactive) |
| Cc1[nH]c2ccccc2c1C(=O)C(=O)NCc1nnnn1-c1cccc(F)c1 | 0.6% (inactive) |
| CCOCCCNc1c(CC)c(C)c(C#N)c2nc3ccccc3n12 | -1% (inactive) |
| COCCN(C(=S)Nc1ccccc1OC)C1CCN(C(C)C)CC1 | 44.6% (active) |
| COc1ccc(NS(=O)(=O)c2cccc3nsnc23)cc1Cl | -1.2% (inactive) |
| Cc1ccc(NC2=C(Cl)C(=O)OC2OC(=O)c2ccccc2C)cc1 (stereo not drawn) | -1.2% (inactive) |
| Cc1csc2nc(COC(=O)c3cccc(N(C)C)c3)cc(=O)n12 | -2.7% (inactive) |
| CC(C)NS(=O)(=O)c1ccc(OCC(=O)NC2CCCCCC2)cc1 | -0.6% (inactive) |
| CC(C)C(O)C1CCN(Cc2nc(Cc3ccccc3Cl)no2)CC1 (stereo not drawn) | -0.6% (inactive) |
| COc1cccc(/C=C/C(=O)OCC(=O)N2CCCc3ccccc32)c1 | -1.7% (inactive) |
| C/C=C/C(=O)Nc1ccc(N2CCN(c3ccc(C(F)(F)F)cn3)CC2)nc1 | 78.9% (active) |
| Cc1ccc(-c2nnc(-c3ccc(NC(=O)c4cccs4)cc3)o2)cc1 | 54.4% (active) |
| O=C(c1cc2ccccc2s1)N1CCN(c2ccccn2)CC1 | -0.1% (inactive) |
| O=C(COC(=O)COc1cccc(F)c1)NCC1CCCCC1 | -3.8% (inactive) |
| Cc1ccc(C(=O)N(CC(=O)NC2CCCC2)c2ccc(F)cc2)s1 | -0.9% (inactive) |
| Cc1ccccc1NC(=O)C(C)OC(=O)CCC(=O)N(CC(C)C)c1c(N)n(CC(C)C)c(=O)[nH]c1=O (stereo not drawn) | -1.1% (inactive) |
| OCCN1CCN(C(=S)c2ccc(-c3ccccc3)cc2)CC1 | 92.5% (active) |
| N#Cc1ccccc1-n1c(N)c(C(=O)N2CCCC2)sc1=S | 7.5% (inactive) |
| C/C(=N\Nc1ccc(S(N)(=O)=O)cc1[N+](=O)[O-])c1cccs1 | 97.5% (active) |
| CC(=NNC(=S)N1CCCCCC1)c1ccccn1 | 54.5% (active) |
| Nc1nonc1-n1nnc(C(=O)N/N=C/C2CCCCC2)c1-c1ccccc1 | -0.5% (inactive) |
